Screening results deposited in PubChem BioAssay by Sanford-Burnham Center for Chemical Genomics.
HKDC1 activator: increases human hexokinase HKDC1 activity | recombinant HKDC1, G6PDH/diaphorase resazurin fluorescence; stronger effect = lower value | activity change, negative = activation, % at 20 µM | 340,000 compounds, 0.056% hits;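 active = activation of 40% or more at 20 µM, a change of -40% or lower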
Target sequence (Q2TB90 whole entry, looked up): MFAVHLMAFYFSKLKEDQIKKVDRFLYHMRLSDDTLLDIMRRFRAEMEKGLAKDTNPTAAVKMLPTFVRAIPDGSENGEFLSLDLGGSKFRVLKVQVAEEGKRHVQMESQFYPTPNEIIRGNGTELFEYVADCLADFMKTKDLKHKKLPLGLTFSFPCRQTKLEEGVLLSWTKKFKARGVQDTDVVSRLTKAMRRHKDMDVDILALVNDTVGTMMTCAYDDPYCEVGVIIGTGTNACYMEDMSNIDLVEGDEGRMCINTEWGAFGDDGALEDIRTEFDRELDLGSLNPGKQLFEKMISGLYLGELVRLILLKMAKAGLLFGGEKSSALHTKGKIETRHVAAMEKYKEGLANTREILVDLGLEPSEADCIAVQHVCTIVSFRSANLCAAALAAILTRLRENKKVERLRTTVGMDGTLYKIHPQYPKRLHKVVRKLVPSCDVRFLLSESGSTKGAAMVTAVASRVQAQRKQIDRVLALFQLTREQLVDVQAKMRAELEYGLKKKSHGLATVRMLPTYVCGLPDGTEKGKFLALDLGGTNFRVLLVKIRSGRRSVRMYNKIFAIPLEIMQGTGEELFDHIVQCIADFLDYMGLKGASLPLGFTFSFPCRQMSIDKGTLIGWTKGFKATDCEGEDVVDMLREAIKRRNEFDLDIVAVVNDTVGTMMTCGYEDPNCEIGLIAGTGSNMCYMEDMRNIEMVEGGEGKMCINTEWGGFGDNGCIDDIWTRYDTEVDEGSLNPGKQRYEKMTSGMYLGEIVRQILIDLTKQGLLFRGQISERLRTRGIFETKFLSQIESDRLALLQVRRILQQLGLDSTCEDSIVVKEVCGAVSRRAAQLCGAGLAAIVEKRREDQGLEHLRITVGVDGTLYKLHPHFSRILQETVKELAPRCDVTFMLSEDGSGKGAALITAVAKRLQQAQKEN
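System: in-house human HKDC1 enzyme, G6PDH and diaphorase coupling enzymes; Quantity: 5 µg/mL HKDC1 final; Buffer or medium: Tris/MgCl2 buffer, pH 8.0; Dosing: single compound dose of 20 µM, 1% DMSO final; Times: 90 min reaction at room temperature, dark; Detection: coupled resazurin-to-resorufin fluorescence, Ex 525/Em 613 nm.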
Numbers stand for hits; 0 = inactive. Only a sample is shown.

SMILES	HKDC1 activator
Cc1ccc(SC2=C(N(C)C)C(=O)c3ccccc3C2=O)cc1	0
O=C(O)c1ccc(NC2=C/C(=N/S(=O)(=O)c3ccccc3)c3ccccc3C2=O)cc1	0
O=C1NN(c2cccc(Br)c2)C(=O)/C1=C/c1ccc(-c2cc([N+](=O)[O-])ccc2O)o1	0
NNc1ncnc2sc3c(c12)CCC3	-102.3
CSc1nc(N(C)CCO)c2sc3nc(-c4ccco4)c4c(c3c2n1)CCC4	0
Cc1cc(C(=O)COC(=O)c2cc(O)c3ccccc3c2O)c(C)n1CC1CCCO1 (centres undefined)	0
COc1ccc(C(=O)c2coc3c2C(=O)C(=O)c2ccccc2-3)cc1	0
O=C1C(Cl)=C(N2CCC(C(=O)O)CC2)C(=O)c2ccccc21	0
Oc1ccc(/C=N/Nc2ncc(Br)cn2)c(O)c1	0
CSc1nc(N(CCO)CCO)c2sc3nc(-c4ccco4)c4c(c3c2n1)CCC4	0
Cn1c(SSc2ccc(-c3cccnc3)n2C)ccc1-c1cccnc1	-341.5
Cc1ccc(C(=O)c2c(C)oc3c2C(=O)C(=O)c2ccccc2-3)cc1	0
CCC(C)(C)NC(=O)C1CCC(CNS(=O)(=O)c2cccc3nsnc23)CC1 (centres undefined)	0
CCC(Sc1nc(C)cc(C)n1)C(=O)NC1=NN=C(c2ccc(C)cc2)CS1 (centres undefined)	-149
Cc1ccc(C)c(-n2nnnc2Sc2nnnn2-c2ccccc2)c1	0
CCc1ccc2c(c1)C(NC(C)=O)C(=O)N2CCN1CCOCC1 (centres undefined)	0
CC(C)c1nc2oc3c(=O)[nH]cnc3c2c2c1COC(C)(C)C2	0
COc1cccc2cc(C(=O)Nc3ccc(F)cc3)c(=Nc3ccc(C(=O)O)cc3)oc12	0
COc1cc(/C=C2\SC(c3ccc(C)cc3)=NC2=O)cc(OC)c1O	0
N=C1N(c2ccccc2)C(=S)C(=Nc2ccccc2)N1c1ccccc1	-77
CCc1ccc(C2=NNC(=Nc3cccc(S(=O)(=O)N(C)C)c3)SC2)cc1	-177.3
COCC(=O)OC1CCn2c1nc1c2C(=O)C(C)=C(NC(C)=O)C1=O (centres undefined)	0
CCN(CC)Cc1cc(O)c(CN(CC)CC)cc1O	0
O=C(O)COc1ccc(/C=N/NC(=O)c2ccc(-c3csc(Nc4ccc(Cl)cc4)n3)cc2)cc1	0
O=C(COc1ccccc1/C=C\c1[nH]c(=O)[nH]c(=O)c1[N+](=O)[O-])Nc1ccccc1	0
SMILES	HKDC1 activator
CN(c1ccc(C(=O)N2CCN(Cc3ccccc3)CC2)cc1)S(=O)(=O)c1ccccc1	-76
CCCCN(CCCC)C(=S)N/N=C/c1c(C)[nH]n(-c2ccccc2)c1=O	-41
COc1cc(/C=C2\SC(=O)N(c3ccc(Cl)cc3)C2=O)cc([N+](=O)[O-])c1O	0
O=C(O)c1ccccc1-c1c2cc(I)c(=O)c(I)c-2oc2c(I)c(O)c(I)cc12	0
O=Cc1ccc(Sc2nnc(-c3ccccc3)o2)c([N+](=O)[O-])c1	0
O=C1NC(=S)S/C1=C\c1ccc(SCc2ccco2)o1	0
C=CCn1c(SCC(=O)Nc2sc3c(c2C#N)CCC(C)C3)nc2cc(C(=O)O)ccc2c1=O (centres undefined)	0
CCCc1nc2oc3c(OC)ncnc3c2c2c1COC(C)(C)C2	0
CN(C)c1ccc2nc3ccc(=[N+](C)C)cc-3sc2c1	0
NC(=S)N/N=C/c1ccc(Br)o1	-55.3
COc1ccc(OC)c2[nH]c(=O)c(CCNC(=O)c3cc4ccccc4o3)cc12	0
Cc1onc(C(=O)Nc2ccc(OC(F)(F)F)cc2)c1[N+](=O)[O-]	0
O=NNc1nc2ccccc2n1Cc1ccccc1	-40.1
COc1cc(N=c2ssnc2Cl)c(OC)cc1Cl	-45.7
CC1C/C(=C/c2ccncc2)C(=O)/C(=C/c2ccncc2)C1 (centres undefined)	0
Cn1cnc([N+](=O)[O-])c1Sc1ccc(Br)cc1	-58
CCOC(=O)C1=C(Cc2ccc(OC)cc2)C(=O)c2ccccc2C1=O	0
O=C(O)CSc1cc(NS(=O)(=O)c2ccc(Cl)cc2)c2ccccc2c1O	0
CC(C)c1nc2oc3c(NCc4ccccn4)ncnc3c2c2c1COC(C)(C)C2	0
COc1ccc(-c2cc(N)n(CCC#N)n2)c(OC)c1	0
O=C(NCCc1ccccc1)c1cnn2c(C(F)F)cc(C3CC3)nc12	0
O=C(N/N=C/c1ccc(O)cc1O)/C(=C/c1ccccc1)CCO	-40.1
Fc1ccc(N2C(=S)SC(=Nc3ccccc3)C2=Nc2ccccc2)cc1	-49.6
CCOC(=O)c1c(C)sc2c1N(C(=O)CCl)c1cc(Cl)ccc1S2	0
CC(=O)n1cc(N(C(=O)CCl)c2ccc([N+](=O)[O-])cc2)c2ccccc21	0
SMILES	HKDC1 activator
O=C(O)c1cc(O)c2c(c1)[C@@H]([C@H]1c3cc(C(=O)O)cc(O)c3C(=O)c3c(O[C@@H]4O[C@H](CO)[C@@H](O)[C@H](O)[C@H]4O)cccc31)c1cccc(O[C@@H]3O[C@H](CO)[C@@H](O)[C@H](O)[C@H]3O)c1C2=O	0
Cc1ccc2cc(C=C(C#N)C#N)c(N3CCCCC3)nc2c1	0
O=C(O)c1ccccc1NS(=O)(=O)c1ccc(N/N=C/c2cccc(O)c2O)c([N+](=O)[O-])c1	0
O=c1c2ccccc2nc(/C=C/c2cccnc2)n1Cc1ccccc1	0
COc1ccc(N=C2C(=S)N(c3ccc(OC)cc3)C(=NS(=O)(=O)c3ccccc3)N2c2ccccc2)cc1	-68.5
O=C(CN1C(=O)/C(=C2\SC(=S)N(CCS(=O)(=O)O)C2=O)c2ccccc21)Nc1cccc(Br)c1	0
O/C=c1\ccc2cccc3nc(C(F)(F)F)nc1c23	0
CNCc1ccccc1Sc1cc(O)ccc1O	0
Cc1ccc(C)c(-n2c3nc(=O)[nH]c(=O)c-3cc3cc([N+](=O)[O-])ccc32)c1	0
c1ccc(Nc2cc(Nc3ccccc3)[nH]n2)cc1	-47
CC(NC(=O)c1sc2cc([N+](=O)[O-])ccc2c1Cl)C(C)(C)C (centres undefined)	-76.1
NC(=NCCCCCCN=C(N)/N=C(\N)Nc1ccc(Cl)cc1)/N=C(\N)Nc1ccc(Cl)cc1	0
COC(=O)CCC(=O)OC1(C)C(=O)C2=COC(c3ccc(OC)cc3)=CC2=C(Br)C1=O (centres undefined)	0
O=C(c1c[nH]c(C(=O)C(Cl)(Cl)Cl)c1)c1c(F)cccc1F	0
COc1ccc([C@@H]2C[C@H](c3ccccc3)Oc3cc(OC)c(OC)c(OC)c32)cc1	0
Cc1cc2cc(CCNC(=O)c3ccc(S(=O)(=O)N4CCCC4)cc3)c(=O)[nH]c2cc1C	0
O=C(O)c1cc(O)c2c(c1)[C@H]([C@H]1c3cc(C(=O)O)cc(O)c3C(=O)c3c(O[C@@H]4O[C@H](CO)[C@@H](O)[C@H](O)[C@H]4O)cccc31)c1cccc(OC3O[C@H](CO)[C@@H](O)[C@H](O)[C@H]3O)c1C2=O (some centres undefined)	0
O=C(N/N=C1/C(=O)c2cccc3cccc1c23)c1ccc(Cl)cc1	0
Cc1cccc(N=C2NN=C(c3ccc4c(c3)OCCO4)CS2)c1	-61.7
COc1ccc(S(=O)(=O)Nc2cc(SCC(=O)O)c(O)c3ccccc23)cc1	0
O=C1C(C2=C(O)c3ccccc3C2=O)=Nc2ccccc21	-242
COc1ccc(-c2[nH]c(-c3ccc(SC)cc3)nc2SCC(=O)Nc2nccs2)cc1	-54
N=C1N(/N=C/c2ccccc2)C(=Nc2ccccc2)C(=S)N1c1ccccc1	-49
CCc1ccc(S(=O)(=O)Nc2cc(SCC(=O)O)c(O)c3ccccc23)cc1	0
